Here are results for 1 molecule from ChEMBL document CHEMBL3045046, “Synthesis, herbicidal activities, and 3D-QSAR of 2-cyanoacrylates containing aromatic methylamine moieties” (J Agric Food Chem, 2008).

Common to all, as to format: functional
Experiment [1] relates to Amaranthus retroflexus. In words: Herbicidal activity against Amaranthus retroflexus assessed as inhibition of herb growth at 1.5 kg/ha during preemergence treatment protocol. As to conditions: pre-emergence, read-out: GI.
Experiment [2] deals with Medicago sativa. In words: Herbicidal activity against Medicago sativa (alfalfa) assessed as inhibition of herb growth at 1.5 kg/ha during preemergence treatment protocol. As to conditions: pre-emergence, read-out: GI.
The test system of experiment [3] is Brassica napus. Nature of the experiment: Herbicidal activity against Brassica napus (oilseed rape) assessed as inhibition of herb growth at 1.5 kg/ha during preemergence treatment protocol. The settings on record: pre-emergence, read-out: GI.
A further experiment concerns Spinacia oleracea. Nature of the experiment: Inhibition of photosynthetic electron transport in Spinacia oleracea (spinach)isolated chloroplasts assessed as inhibition of Hill reaction. The method in brief:
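Chloroplasts from fresh spinach leaves, homogenised in ice-cold pH 7.8 buffer (0.4 M sucrose, 10 mM NaCl, 50 mM Tris-HCl), spun 3 min 120g then 5 min 1000g at 4 °C. Reaction buffer 350 mM NaCl, 10 mM Tris-HCl pH 7.8 with DCPIP; 2 min light (360 µmol m^-2 s^-1), DCPIP reduction at 620 nm. Compounds 0.01 mg/L–0.3 mg/mL in […]/water, ≥triplicate; IC50 by log-linear regression.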

Experiment [4] deals with Brassica napus. In words: Herbicidal activity against Brassica napus (oilseed rape) assessed as inhibition of herb growth at 1.5 kg/ha during postemergence treatment protocol. As to conditions: post-emergence, read-out: GI.
In experiment [5] the test system is Amaranthus retroflexus. Nature of the experiment: Herbicidal activity against Amaranthus retroflexus assessed as inhibition of herb growth at 1.5 kg/ha during postemergence treatment protocol. The settings on record: post-emergence, read-out: GI.
In experiment [6] the test system is Digitaria sanguinalis. Nature of the experiment: Herbicidal activity against hairy Digitaria sanguinalis (hairy crabgrass) assessed as inhibition of herb growth at 1.5 kg/ha during postemergence treatment protocol. As to conditions: post-emergence, read-out: GI.
Experiment [7] deals with Digitaria sanguinalis. Nature of the experiment: Herbicidal activity against hairy Digitaria sanguinalis (hairy crabgrass) assessed as inhibition of herb growth at 1.5 kg/ha during preemergence treatment protocol. As to conditions: pre-emergence, read-out: GI.
The subject of experiment [8] is Medicago sativa. In words: Herbicidal activity against Medicago sativa (alfalfa) assessed as inhibition of herb growth at 1.5 kg/ha during postemergence treatment protocol. As to conditions: post-emergence, read-out: GI.

SMILES strings stand for the structures.

For `CCOCCOC(=O)/C(C#N)=C(\NCc1ccc(Cl)cc1)C(C)C`, the inhibition of growth at 1500 g/ha was 40.5% with Amaranthus retroflexus [1]; 0% in the experiment with Medicago sativa [2]; 4.4% in the experiment on Brassica napus [3]; 100% in the experiment with Brassica napus [4]; 100% in the experiment with Amaranthus retroflexus [5]; 46.4% in the experiment with Digitaria sanguinalis [6]. Further, the figures for the inhibition of growth at 1500 g/ha in the experiment on Digitaria sanguinalis [7] and with Medicago sativa [8] were 12.9% and 68.9%, respectively. The IC50 in the experiment on Spinacia oleracea is 0.043 ppm; in the experiment with Spinacia oleracea (Spinacia oleracea, read-out: pIC50 (converted)), 42.7 nM.
